# Assay results pooled from the literature.
# Compare with care: the assays were run in different laboratories.
# Medium: plasma
Structure (SMILES),system,conditions,half-life [h]
CSCC[C@H](NC(=O)COCCOCCNC(=O)COCCOCCNC(=O)CC[C@H](NC(=O)CCCCCCCCCCCCCCCCC(=O)O)C(=O)O)C(=O)N[C@H]1CSSC[C@@H](C(=O)NCC(=O)N[C@@H](CO)C(=O)NCC(=O)N[C@@H](CO)C(=O)N[C@@H](CC(=O)O)C(=O)N[C@@H](Cc2ccc(O)cc2)C(=O)N[C@@H](CCCCN)C(=O)N[C@@H](CC(=O)O)C(=O)N[C@@H](CC(=O)O)C(=O)N[C@@H](CC(=O)O)C(=O)N[C@@H](CC(=O)O)C(=O)N[C@@H](CCCCN)C(N)=O)NC(=O)[C@H](Cc2ccccc2)NC(=O)[C@@H]2CCCN2C(=O)[C@H](Cc2c[nH]c3ccccc23)NC(=O)[C@H](CC(C)C)NC(=O)[C@H](CCSC)NC(=O)[C@H](Cc2c[nH]cn2)NC(=O)[C@H](Cc2ccccc2)NC(=O)[C@H](Cc2c[nH]cn2)NC(=O)[C@H]([C@@H](C)O)NC(=O)[C@H](Cc2ccccc2)NC1=O,male Sprague-Dawley rat,intravenous,10.7
Cn1cnc(Cn2c(=O)[nH]/c(=N\c3cc4cn(C)nc4cc3Cl)n(Cc3cc(F)c(F)cc3F)c2=O)n1,male Sprague-Dawley rat,"oral, 25 mg/kg",3.86
CC(C)C[C@@H]1NC(=O)[C@H](CC(=O)O)NC(=O)[C@H](Cc2ccccc2)NC(=O)[C@H](Cc2c[nH]cn2)NC(=O)[C@H]([C@@H](C)O)NC(=O)[C@H](Cc2ccccc2)NC(=O)[C@@H](NC(=O)[C@H](C)NC(=O)COCCOCCNC(=O)COCCOCCNC(=O)CC[C@H](NC(=O)CCCCCCCCCCCCCCCCC(=O)O)C(=O)O)CSSC[C@@H](C(=O)O)NC(=O)[C@H](Cc2ccccc2)NC(=O)[C@@H]2CCCN2C(=O)[C@H](Cc2c[nH]c3ccccc23)NC(=O)[C@H](CC(C)C)NC1=O,male Sprague-Dawley rat,intravenous,4.17
N=c1c2c(-c3ccccc3)c(-c3ccccc3)n(Cc3ccccc3)c2ncn1[C@H]1CC[C@H](O)CC1,male Sprague-Dawley rat,"intravenous, 2 mg/kg, single dose",8.9
Cc1ncc(C)n2nc(/C=C/c3nc(N4CCCC4)cc(N4CCOCC4)n3)nc12,male Sprague-Dawley rat,"oral, 0.3 mg/kg",6
CCCC[C@@H]1NC(=O)[C@H](Cc2ccc(O)cc2)NC(=O)[C@@H]2CCCN2C(=O)[C@H](CC(=O)O)NC(=O)[C@H](C)NC(=O)[C@H](Cc2ccccc2)NC(=O)[C@@H]2CSCCC(=O)N3CN(CN(C3)C(=O)CCSC[C@H](NC(C)=O)C(=O)N[C@@H](CC(C)(C)C)C(=O)N[C@@H](CCC(=O)O)C(=O)N[C@@H](CCC(=O)O)C(=O)N[C@H](CCCCNC(=O)CCc3cn(CCOCCOCCOCCN(CCOCCOCCOCCC(=O)N[C@H]4CSCCC(=O)N5CN6CN(C5)C(=O)CCSC[C@H](NC(=O)[C@@H](CC(=O)O)NC(=O)[C@H](Cc5cccc7ccccc57)NC(=O)[C@@H]5CCCN5C4=O)C(=O)N[C@@H](CCSC)C(=O)N[C@@H](CCCCNC(=N)N)C(=O)N[C@@H](CC(=O)O)C(=O)N[C@@H](Cc4c[nH]c5ccccc45)C(=O)N[C@@H](CO)C(=O)N[C@@H]([C@@H](C)O)C(=O)N4CCC[C@H]4C(=O)N4C[C@H](O)C[C@H]4C(=O)N[C@@H](Cc4c[nH]c5ccccc45)C(=O)N[C@H](C(N)=O)CSCCC6=O)CCOCCOCCOCCn4cc(CCC(=O)NCCCC[C@H]5NC(=O)[C@H](CCC(=O)O)NC(=O)[C@H](CCC(=O)O)NC(=O)[C@H](CC(C)(C)C)NC(=O)[C@@H](NC(C)=O)CSCCC(=O)N6CN7CN(C6)C(=O)CCSC[C@H](NC(=O)[C@H](Cc6ccc(O)cc6)NC(=O)[C@@H]6CCCN6C5=O)C(=O)N[C@@H](Cc5ccccc5)C(=O)N[C@@H](C)C(=O)N[C@@H](CC(=O)O)C(=O)N5CCC[C@H]5C(=O)N[C@@H](Cc5ccc(O)cc5)C(=O)N[C@@H](CCCC)C(=O)N[C@H](C(N)=O)CSCCC7=O)nn4)nn3)C(=O)N3CCC[C@H]3C(=O)N[C@@H](Cc3ccc(O)cc3)C(=O)N2)C(=O)CCSC[C@@H](C(N)=O)NC1=O,rat,"intravenous, 2 mg/kg",2.1
COC(=O)C(NC(=O)c1cn(CCCCCF)c2ccccc12)C(C)(C)C (stereo not drawn),male Sprague-Dawley rat,"subcutaneous, 100 µg/kg",10.3
O=C(Nc1cccnn1)N1CCN([C@@H]2CCOc3cc(C(F)(F)F)ccc32)CC1,male Sprague-Dawley rat,"oral, 1 mg/kg",5.5
CCCC[C@@H]1NC(=O)[C@H](Cc2ccc(O)cc2)NC(=O)[C@@H]2CCCN2C(=O)[C@H](CC(=O)O)NC(=O)[C@H](C)NC(=O)[C@H](Cc2ccccc2)NC(=O)[C@@H]2CSCCC(=O)N3CN(CN(C3)C(=O)CCSC[C@@H](C(=O)N[C@@H](CNC(=O)CCc3cn(CCOCCOCCOCCN(CCOCCOCCOCCC(=O)N[C@H]4CSCCC(=O)N5CN6CN(C5)C(=O)CCSC[C@H](NC(=O)[C@@H](CC(=O)O)NC(=O)[C@H](Cc5cccc7ccccc57)NC(=O)[C@@H]5CCCN5C4=O)C(=O)N[C@@H](CCSC)C(=O)N[C@@H](CCCCNC(=N)N)C(=O)N[C@@H](CC(=O)O)C(=O)N[C@@H](Cc4c[nH]c5ccccc45)C(=O)N[C@@H](CO)C(=O)N[C@@H]([C@@H](C)O)C(=O)N4CCC[C@H]4C(=O)N4C[C@H](O)C[C@H]4C(=O)N[C@@H](Cc4c[nH]c5ccccc45)C(=O)N[C@H](C(N)=O)CSCCC6=O)CCOCCOCCOCCn4cc(CCC(=O)NC[C@H](NC(=O)[C@@H]5CSCCC(=O)N6CN7CN(C6)C(=O)CCSC[C@H](NC(=O)[C@H](Cc6ccc(O)cc6)NC(=O)[C@@H]6CCCN6C(=O)[C@@H](C)NC(=O)[C@H](CCC(=O)O)NC(=O)[C@@H]6CCCN6C(=O)[C@H](CC(C)(C)C)NC(=O)[C@@H](NC(C)=O)CSCCC7=O)C(=O)N[C@@H](Cc6ccccc6)C(=O)N[C@@H](C)C(=O)N[C@@H](CC(=O)O)C(=O)N6CCC[C@H]6C(=O)N[C@@H](Cc6ccc(O)cc6)C(=O)N[C@@H](CCCC)C(=O)N5)C(N)=O)nn4)nn3)C(N)=O)NC1=O)C(=O)CCSC[C@H](NC(C)=O)C(=O)N[C@@H](CC(C)(C)C)C(=O)N1CCC[C@H]1C(=O)N[C@@H](CCC(=O)O)C(=O)N[C@H](C)C(=O)N1CCC[C@H]1C(=O)N[C@@H](Cc1ccc(O)cc1)C(=O)N2,rat,"intravenous, 2 mg/kg",3.6
Cl.Cl.O=C(CCN1CCCCC1)c1ccc(-c2ccc(C(=O)CCN3CCCCC3)cc2)cc1,Sprague-Dawley rat,"intravenous, 5 mg/kg",0.08
CCCCCn1nc(C(=O)Nc2cccc3ccccc23)c2ccccc21,male Long-Evans rat,"intraperitoneal, 3 mg/kg",5.4
[2H]C([2H])(c1cc(F)c(F)cc1F)n1c(=O)n(Cc2ncn(C)n2)c(=O)[nH]/c1=N\c1cc2cn(C)nc2cc1Cl,male Sprague-Dawley rat,"oral, 25 mg/kg",4.16
CN1CCN(Cc2ccc(NC(=O)c3cncc(C#Cc4cnc(N)c5ncccc45)c3)cc2C(F)(F)F)CC1,rat,"intravenous, 2 mg/kg",3.4
[2H]C([2H])([2H])n1cc2cc(Nc3nc(=O)n(Cc4ncn(C)n4)c(=O)n3Cc3cc(F)c(F)cc3F)c(Cl)cc2n1,male Sprague-Dawley rat,"oral, 25 mg/kg",3.39
O=C([O-])C(=O)[O-].[NH-][C@@H]1CCCC[C@H]1[NH-].[Pt+4] (relative stereo),rat,"intravenous, 5 mg/kg",3.1
